The results in this text go back to article PMC5484535 (Bioorganic & medicinal chemistry, 2016).

A word on the inhibition: it is the relative decrease from the control value, in per cent.

In assay [1] the target is T1, TAK1 (Homo sapiens, UniProt O43318).
T1 sequence (O43318 1-606): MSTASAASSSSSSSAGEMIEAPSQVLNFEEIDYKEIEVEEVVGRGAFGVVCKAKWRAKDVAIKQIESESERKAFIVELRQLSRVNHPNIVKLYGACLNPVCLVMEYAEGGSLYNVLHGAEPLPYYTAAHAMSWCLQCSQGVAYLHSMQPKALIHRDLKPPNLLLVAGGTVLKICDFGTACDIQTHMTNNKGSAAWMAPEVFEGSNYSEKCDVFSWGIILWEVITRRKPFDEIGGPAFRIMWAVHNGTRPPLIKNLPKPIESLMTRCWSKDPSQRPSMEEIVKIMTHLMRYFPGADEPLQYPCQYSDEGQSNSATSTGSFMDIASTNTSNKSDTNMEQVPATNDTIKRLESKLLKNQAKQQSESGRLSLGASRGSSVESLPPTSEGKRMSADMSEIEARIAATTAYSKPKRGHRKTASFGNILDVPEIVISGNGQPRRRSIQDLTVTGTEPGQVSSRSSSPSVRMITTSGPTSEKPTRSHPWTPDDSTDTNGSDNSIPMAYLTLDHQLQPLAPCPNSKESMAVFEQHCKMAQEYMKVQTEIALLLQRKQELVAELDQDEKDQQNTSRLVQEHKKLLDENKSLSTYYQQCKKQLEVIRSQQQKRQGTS
Nature of the assay: KiNativ live-cell profiling in SK-CO-1 cells. It is filed as binding. The settings on record: 1 μM.

For the next assay, the target named is T2, MAP2K5 (Homo sapiens, UniProt Q13163).
T2 sequence (Q13163 1-448): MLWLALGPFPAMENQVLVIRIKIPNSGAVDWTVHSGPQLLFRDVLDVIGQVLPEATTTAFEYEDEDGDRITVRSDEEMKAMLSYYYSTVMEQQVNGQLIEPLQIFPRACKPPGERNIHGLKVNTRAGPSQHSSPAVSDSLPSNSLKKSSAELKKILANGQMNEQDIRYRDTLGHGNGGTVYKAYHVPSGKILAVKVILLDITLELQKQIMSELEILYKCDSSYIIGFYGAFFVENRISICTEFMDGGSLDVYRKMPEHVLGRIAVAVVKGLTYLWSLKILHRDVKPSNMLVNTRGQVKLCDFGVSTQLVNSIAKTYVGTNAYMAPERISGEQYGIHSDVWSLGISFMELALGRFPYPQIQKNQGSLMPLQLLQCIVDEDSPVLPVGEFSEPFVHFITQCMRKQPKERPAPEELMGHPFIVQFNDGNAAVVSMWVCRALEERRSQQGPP
Nature of the assay: KiNativ live-cell profiling in SK-CO-1 cells. The settings on record: read-out: Inhibition (%) MAP2K5. It is filed as binding.

The target of the next assay is T3, ARAF (Homo sapiens, UniProt P10398).
T3 sequence (P10398 1-606): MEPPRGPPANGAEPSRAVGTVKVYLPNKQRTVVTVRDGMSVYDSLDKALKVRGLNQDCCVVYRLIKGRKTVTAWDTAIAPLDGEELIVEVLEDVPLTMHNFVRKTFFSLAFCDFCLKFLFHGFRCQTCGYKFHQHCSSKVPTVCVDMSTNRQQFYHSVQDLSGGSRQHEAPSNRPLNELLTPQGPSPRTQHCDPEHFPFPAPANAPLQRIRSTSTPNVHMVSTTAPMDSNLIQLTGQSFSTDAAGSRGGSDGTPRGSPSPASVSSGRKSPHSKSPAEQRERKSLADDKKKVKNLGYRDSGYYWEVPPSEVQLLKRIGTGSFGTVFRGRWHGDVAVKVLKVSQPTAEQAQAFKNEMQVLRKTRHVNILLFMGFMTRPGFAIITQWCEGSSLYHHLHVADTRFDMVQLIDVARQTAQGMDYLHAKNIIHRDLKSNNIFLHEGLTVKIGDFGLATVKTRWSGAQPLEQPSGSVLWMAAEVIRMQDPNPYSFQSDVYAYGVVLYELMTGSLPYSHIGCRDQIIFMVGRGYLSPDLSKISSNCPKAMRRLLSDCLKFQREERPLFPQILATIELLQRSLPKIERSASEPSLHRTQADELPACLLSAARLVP
Briefly: KiNativ live-cell profiling in SK-CO-1 cells. The assay is classed as binding. Particulars: read-out: Inhibition (%) ARAF.

A further assay concerns the target T4, MAP2K6 (Homo sapiens, UniProt P52564).
T4 sequence (P52564 1-334): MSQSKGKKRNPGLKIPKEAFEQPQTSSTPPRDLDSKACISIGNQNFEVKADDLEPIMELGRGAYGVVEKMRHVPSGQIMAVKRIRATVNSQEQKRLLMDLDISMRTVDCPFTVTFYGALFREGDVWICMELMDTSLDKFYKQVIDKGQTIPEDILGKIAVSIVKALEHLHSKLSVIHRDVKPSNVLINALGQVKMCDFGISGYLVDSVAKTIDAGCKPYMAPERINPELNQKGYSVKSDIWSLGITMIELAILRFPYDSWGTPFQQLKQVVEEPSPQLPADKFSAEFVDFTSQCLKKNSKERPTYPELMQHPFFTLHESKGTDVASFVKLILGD
Briefly: KiNativ live-cell profiling in SK-CO-1 cells. The assay is classed as binding. Particulars: read-out: Inhibition (%) MAP2K6.

Assay [2] addresses T1, TAK1. Briefly: Competitive pulldown of TAK1 with biotinylated probe 27 in H358 and H23 cells. It is filed as cell-based. The settings on record: 10 μM compound, 6 h, washout, lysate + 1 μM 27. The gist of the method: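 H358 and H23 NSCLC cells (KRAS G12C) were exposed to test compound at 1 or 10 μM for 6 h. Drug medium was removed, and cells were rinsed twice with cold PBS and lysed in MPER buffer. Lysates were incubated overnight at 4 °C with 1 μM biotinylated probe and pulled down on streptavidin beads. Recovered TAK1 was detected by immunoblotting.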

Assay [3] has as its system synovial fibroblasts from an RA patient (RA2159). Nature of the assay: Cytokine secretion by activated RA synovial fibroblasts. It is filed as cell-based, human. Particulars: 3 μM; TNFα, IL-1α or Poly(I:C) activation. The method in brief: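 Primary human RA synovial fibroblasts (lot RA2159) were seeded at 1000 cells/well, grown ~24 h, then starved overnight and ~4 h in 0.1% BSA. Pooled supernatants (duplicates) were diluted 1:3 for 48-analyte Luminex measurement and iMLR modeling.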

The structures appear in SMILES notation.

Take `C=CC(=O)Nc1ccccc1Oc1nc(Nc2cnn(CCOC)c2)ncc1Cl` [Compound 25]: the “binding to TAK1 in KiNativ assay” value on TAK1 [1] is recorded as “could not detect binding to TAK1”. The inhibition at 1 µM was -59.6% on MAP2K5, -15.8% on ARAF and -21.6% on MAP2K6. Further, at TAK1 [2], the “blocking of labeling of TAK1 by 27” value was “only partially blocked labeling of TAK1”. Moreover, the “normalization of induced cytokine secretion” value in assay [3] is reported as “normalized cytokine secretion”.
